For test [1], the target named is T1, Ras guanyl-releasing protein 3 (Homo sapiens) (UniProt Q8IV61).
T1 sequence (whole entry): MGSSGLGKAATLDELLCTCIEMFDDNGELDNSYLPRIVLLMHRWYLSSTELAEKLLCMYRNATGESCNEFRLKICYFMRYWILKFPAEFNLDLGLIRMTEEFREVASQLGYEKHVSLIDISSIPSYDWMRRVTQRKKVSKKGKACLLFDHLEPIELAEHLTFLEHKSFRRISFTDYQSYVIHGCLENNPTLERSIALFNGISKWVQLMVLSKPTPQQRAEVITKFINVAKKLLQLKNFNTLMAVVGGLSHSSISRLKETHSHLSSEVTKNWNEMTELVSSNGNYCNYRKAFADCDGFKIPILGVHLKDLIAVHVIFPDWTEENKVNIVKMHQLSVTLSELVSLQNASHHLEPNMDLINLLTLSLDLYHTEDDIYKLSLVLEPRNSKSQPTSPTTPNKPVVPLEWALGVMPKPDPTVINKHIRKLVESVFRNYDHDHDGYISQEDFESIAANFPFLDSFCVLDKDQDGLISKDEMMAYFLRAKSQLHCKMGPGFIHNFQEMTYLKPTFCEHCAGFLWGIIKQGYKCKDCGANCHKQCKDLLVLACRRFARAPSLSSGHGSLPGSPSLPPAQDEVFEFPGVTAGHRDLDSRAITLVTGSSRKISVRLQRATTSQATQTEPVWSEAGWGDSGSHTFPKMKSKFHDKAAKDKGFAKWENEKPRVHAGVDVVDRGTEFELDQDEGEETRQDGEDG
The test is described as follows: Activation of RasGRP3 (unknown origin) overexpressed in HEK293 cells assessed as ERK1/2 phosphorylation at 1 to 10 uM after 30 mins by Western blot analysis. The class given is cell-based.

Test [2] concerns the target Protein kinase C alpha type (Homo sapiens, UniProt P17252). The test is described as follows: Binding affinity to recombinant human GFP-tagged PKC-alpha expressed in CHOK1 cells assessed as induction of protein translocation from plasma membrane to internal membrane at 10000 nM after 2 to 5 mins by confocal microscopic analysis. Format: cell-based. Conditions: CHO-K1. Summed up: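 CHO-K1 cells were transiently transfected with human GFP-PKCα and imaged live by confocal microscopy 24 h later (488 nm excitation, 500–530 nm emission) every 30 s for 30 min after 10 μM ligand. Membrane/cytoplasm intensity ratio from 4 μm2 regions was normalized to time 0. n = 3–6.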

The structures appear in SMILES notation. Active and inactive are the calls of the source. The calls are words filed in the database; no cut-off is given here.

As for `CCCC(CCC)C(=O)OCC1(CO)C/C(=C\c2cn(C)c3ccccc23)C(=O)O1` (configuration not stated), in test [1], the outcome was Active.
As for `CCCC(CCC)C(=O)OCC1(CO)C/C(=C\c2ccc3ccn(C)c3c2)C(=O)O1` (configuration not stated), in test [2], the result was Active.

Source of the values: ChEMBL document CHEMBL3286272, “Synthesis, biological, and biophysical studies of DAG-indololactones designed as selective activators of RasGRP” (Bioorg Med Chem, 2014).
